In ChEMBL document CHEMBL2150991, “Synthesis of novel N-branched acyclic nucleoside phosphonates as potent and selective inhibitors of human, Plasmodium falciparum and Plasmodium vivax 6-oxopurine phosphoribosyltransferases” (J Med Chem, 2012):
Values after ≈ are worked out from the molar mass of the structure shown.

Tests used:
HL-60 = assay: Cytostatic activity against human HL60 cells; type: ADME, cell-based
[1] = Cytotoxicity against human HEL cells; type: cell-based
[2] = Inhibition of Plasmodium falciparum recombinant HGPRT expressed in Escherichia coli using Prib-PP as substrate by spectrophotometric assay in presence of guanine
Method in brief: (§1)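 Continuous spectrophotometric assay at 25 °C in 0.1 M Tris-HCl, 10 mM MgCl₂, pH 7.4. PRib-PP is the variable substrate. Guanine is held fixed at a saturating 60 μM. Values are apparent Ki, since only one concentration of the second substrate was used. Each was calculated from Km(app) = Km(1 + [I]/Ki(app)).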

[3] = Cytotoxicity against cat CRFK cells; type: cell-based, Felis catus
[4] = Cytostatic activity against human HeLaS3 cells; type: ADME, cell-based; conditions: hela s3
[5] = Inhibition of Plasmodium vivax HGPRT using Prib-PP as substrate by spectrophotometric assay in presence of guanine; method in brief: as §1
L1210 = assay: Cytostatic activity against mouse L1210 cells; type: ADME, cell-based
[6] = target: T1, Hypoxanthine-guanine phosphoribosyltransferase (Homo sapiens, UniProt P00492); assay: Inhibition of human HGPRT using Prib-PP as substrate by spectrophotometric assay in presence of guanine; method in brief: as §1
T1 sequence (P00492 whole entry): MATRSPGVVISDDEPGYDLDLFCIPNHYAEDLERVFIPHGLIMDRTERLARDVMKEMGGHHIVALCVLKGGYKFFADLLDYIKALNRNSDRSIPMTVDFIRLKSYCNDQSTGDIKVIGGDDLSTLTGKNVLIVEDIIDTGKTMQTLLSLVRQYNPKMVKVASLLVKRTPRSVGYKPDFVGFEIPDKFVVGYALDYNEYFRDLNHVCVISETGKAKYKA

[7] = Cytotoxicity african green monkey Vero cells; type: cell-based; conditions: chlorocebus sabaeus
CCRF-CEM = assay: Cytostatic activity against human CCRF-CEM cells; type: ADME, cell-based

Row | SMILES | Ki [6] [nM] | Activity (HL-60) | CC50 [1] [µg/mL] | Ki [2] [nM] | CC50 [3] [µg/mL] | Activity [4] | Ki [5] [nM] | Activity (L1210) | CC50 [7] [µg/mL] | Activity (CCRF-CEM)
1 | CCOC(=O)CN(CCn1cnc2c(=O)[nH]c(N)nc21)CCP(=O)(O)O | 100 | Non-toxic | > 100 | 1700 | > 100 | Non-toxic | 1500 | Non-toxic | > 100 | Non-toxic
2 | COC(=O)CCN(CCn1cnc2c(=O)[nH]c(N)nc21)CCP(=O)(O)O | 500 | Non-toxic | > 100 | 100 | > 100 | Non-toxic | 4000 | Non-toxic | > 100 | Non-toxic
3 | COC(=O)CCCN(CCn1cnc2c(=O)[nH]c(N)nc21)CCP(=O)(O)O | 100 | Non-toxic | > 100 | 1300 | > 100 | Non-toxic | > 200000 | Non-toxic | > 100 | Non-toxic
4 | N#CCN(CCn1cnc2c(=O)[nH]c(N)nc21)CCP(=O)(O)O |  | Non-toxic | 53 (≈ 155 µM) |  | > 100 | Non-toxic |  | Non-toxic | > 100 | Non-toxic
5 | N#CCCN(CCn1cnc2c(=O)[nH]c(N)nc21)CCP(=O)(O)O | 70 | Non-toxic | > 100 | 200 | > 100 | Non-toxic | 300 | Non-toxic | > 100 | Non-toxic
6 | N#CCCCN(CCn1cnc2c(=O)[nH]c(N)nc21)CCP(=O)(O)O | 600 | Non-toxic | > 100 | 4000 | > 100 | Non-toxic | 8000 | Non-toxic | > 100 | Non-toxic
7 | Nc1nc2c(ncn2CCN(CCP(=O)(O)O)CC(=O)O)c(=O)[nH]1 | 1400 | Non-toxic | > 100 | 700 | > 100 | Non-toxic | 28000 | Non-toxic | > 100 | Non-toxic
8 | Nc1nc2c(ncn2CCN(CCC(=O)O)CCP(=O)(O)O)c(=O)[nH]1 | 150 | Non-toxic | > 100 | 200 | > 100 | Non-toxic | 50 | Non-toxic | > 100 | Non-toxic
9 | Nc1nc2c(ncn2CCN(CCCC(=O)O)CCP(=O)(O)O)c(=O)[nH]1 | 100 | Non-toxic | > 100 |  | > 100 | Non-toxic | 25000 | Non-toxic | > 100 | Non-toxic
10 | Nc1nc2c(ncn2CCN(CCP(=O)(O)O)CCP(=O)(O)O)c(=O)[nH]1 | 200 | Non-toxic | > 100 | 300 | > 100 | Non-toxic | 900 | Non-toxic | > 100 | Non-toxic
11 | CCOC(=O)CN(CCn1cnc2c(=O)[nH]cnc21)CCP(=O)(O)O | 2600 | Non-toxic | > 100 | 1900 | > 100 | Non-toxic | 11000 | Non-toxic | > 100 | Non-toxic
12 | COC(=O)CCCN(CCn1cnc2c(=O)[nH]cnc21)CCP(=O)(O)O | 22000 | Non-toxic | > 100 | ≥ 220000 | > 100 | Non-toxic | > 250000 | Non-toxic | > 100 | Non-toxic
13 | O=c1[nH]cnc2c1ncn2CCN(CCP(=O)(O)O)CCP(=O)(O)O | 3000 | Non-toxic | > 100 |  | > 100 | Non-toxic | 13000 | Non-toxic | > 100 | Non-toxic
14 | Nc1nc2c(ncn2CCN(CCO)CCP(=O)(O)O)c(=O)[nH]1 | 70 | Non-toxic | > 100 | 200 |  | Non-toxic | 1400 | Non-toxic |  | Non-toxic
15 | Nc1nc2c(ncn2CCNCCP(=O)(O)O)c(=O)[nH]1 |  | Non-toxic | > 100 | 16000 |  | Non-toxic | 11000 | Non-toxic |  | Non-toxic
16 | O=c1[nH]cnc2c1ncn2CCNCCP(=O)(O)O |  | Non-toxic | > 100 | ≥ 200000 |  | Non-toxic | ≥ 250000 | Non-toxic |  | Non-toxic

Second part, led by results:

Row | Ki [6] [nM] | SMILES | Activity (HL-60) | CC50 [1] [µg/mL] | Ki [2] [nM] | CC50 [3] [µg/mL] | Activity [4] | Ki [5] [nM] | Activity (L1210) | CC50 [7] [µg/mL] | Activity (CCRF-CEM)
17 | > 200000 | COC(=O)CCN(CCn1cnc2c(=O)[nH]cnc21)CCP(=O)(O)O | Non-toxic | > 100 | 100 | > 100 | Non-toxic | 21000 | Non-toxic | > 100 | Non-toxic
18 | 35000 | N#CCN(CCn1cnc2c(=O)[nH]cnc21)CCP(=O)(O)O | Non-toxic | > 100 | ≥ 250000 | > 100 | Non-toxic | 47000 | Non-toxic | > 100 | Non-toxic
19 | 2400 | N#CCCN(CCn1cnc2c(=O)[nH]cnc21)CCP(=O)(O)O | Non-toxic | > 100 | 200 | > 100 | Non-toxic | 700 | Non-toxic | > 100 | Non-toxic
20 | 29000 | N#CCCCN(CCn1cnc2c(=O)[nH]cnc21)CCP(=O)(O)O | Non-toxic | > 100 | 6000 | > 100 | Non-toxic | > 230000 | Non-toxic | > 100 | Non-toxic
21 | 32000 | O=C(O)CN(CCn1cnc2c(=O)[nH]cnc21)CCP(=O)(O)O | Non-toxic | > 100 |  | > 100 | Non-toxic | 178000 | Non-toxic | > 100 | Non-toxic
22 | > 240000 | O=C(O)CCN(CCn1cnc2c(=O)[nH]cnc21)CCP(=O)(O)O | Non-toxic | > 100 | 400 | > 100 | Non-toxic | 41000 | Non-toxic | > 100 | Non-toxic
23 | 5400 | O=C(O)CCCN(CCn1cnc2c(=O)[nH]cnc21)CCP(=O)(O)O | Non-toxic | > 100 | ≥ 210000 | > 100 | Non-toxic | 1600 | Non-toxic | > 100 | Non-toxic
24 | 5500 | O=c1[nH]cnc2c1ncn2CCN(CCO)CCP(=O)(O)O | Non-toxic | > 100 | 2600 | > 100 | Non-toxic | 21000 | Non-toxic | > 100 | Non-toxic
